From ChEMBL document CHEMBL1121475, “Inhibitors of indoleethylamine N-methyltransferase. Derivatives of 3-methyl-2-thiazolidinimine. In vitro, in vivo, and metabolic studies” (J Med Chem, 1980)

What was measured:
Oryctolagus cuniculus [1] = experiment: 100 mg/kg of [14C]- radiolabeled compound was intravenously (gavage) injected in rabbit3, and radioactivity content in feces was estimated at total hours; format: ADME, organism-based; settings: rabbit, in vivo, po, in the assay text read “orally (gavage) administered” for “intravenously (gavage) injected”
Outline: (§1)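 Rabbit given 100 mg/kg [14C]-labelled drug by gavage, 204.6 dpm/μg, in water/0.1 N HCl at 6.66 mg/mL. Rabbit 1 was killed at 2 h and liver, lung, kidney and blood taken; tissue values are μg equivalents/g and tissue:plasma ratio. Rabbit 3 was kept for urine (0-24, 24-48, 48-72 h) and feces (0-48 h), expressed as % of dose.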

Oryctolagus cuniculus [2] = experiment: 100 mg/kg of [14C]- radiolabeled compound was orally (gavage) injected in rabbit kidney, and radioactivity content in feces was estimated; format: ADME, organism-based; settings: in vivo, po; outline: as §1
Oryctolagus cuniculus [3] = experiment: 100 mg/kg of [14C]- radiolabeled compound was orally (gavage) injected in rabbit1plasma, and radioactivity content in feces was estimated; format: ADME, organism-based; settings: rabbit, in vivo, po; outline: as §1
Oryctolagus cuniculus [4] = experiment: Radioactivity measurements were performed following oral administration of the 100 mg/kg in rabbit 5 after 2 hr lung; format: ADME, organism-based; parameters: dose 100 mg/kg, route oral; settings: in vivo
Outline: (§2)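 Male rabbits (900-1060 g) received [14C]-labelled parent amide, 100 mg/kg (251.7 dpm/μg, pH about 4.5), by gavage. At 2 or 6 h they were killed by air injection into the ear vein. Blood was drawn by cardiac puncture; brain and lung were homogenized in water (1 g = 10 mL). Radioactivity is expressed as μg equivalents of parent per g or mL.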

Oryctolagus cuniculus [5] = experiment: Radioactivity measurements were performed following oral administration of the 100 mg/kg in rabbit 6 after 2 hr in plasma; format: ADME, organism-based; parameters: dose 100 mg/kg, route oral; settings: in vivo; outline: as §2
Oryctolagus cuniculus [6] = experiment: Radioactivity measurements were performed following oral administration of the 100 mg/kg in rabbit 7 after 6 hr in plasma; format: ADME, organism-based; parameters: dose 100 mg/kg, route oral; settings: in vivo; outline: as §2
Oryctolagus cuniculus [7] = experiment: Radioactivity measurements were performed following oral administration of the 100 mg/kg in rabbit 8 after 6 hr in plasma; format: ADME, organism-based; parameters: dose 100 mg/kg, route oral; settings: in vivo; outline: as §2
Oryctolagus cuniculus [8] = experiment: Percent of 3-Methyl-thiazolidin-2-ylideneamine as administered dose was reported in rabbit 4 by Gas-liquid chromatographic analysis; format: ADME, organism-based; settings: in vivo
Outline: (§3)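 Rabbits 3 (single 100 mg/kg) and 4 (two 100 mg/kg doses 2 h apart) were gavaged with [14C]-labelled parent amide (204.6 dpm/μg). They were not killed; urine was collected 0-24 h. The metabolite was quantified by GLC of trimethylsilylated extracts against an internal-standard peak-height-ratio curve. Results are given as % of urinary radioactivity or % of administered dose, mean of two determinations.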

Oryctolagus cuniculus [9] = experiment: Percent of 3-Methyl-thiazolidin-2-ylideneamine as administered dose was reported in rabbit 2; format: ADME, organism-based; settings: in vivo
Oryctolagus cuniculus [10] = experiment: Evaluation of formation of 3-Methyl-thiazolidin-2-ylideneamine from the radiolabeled compound, orally administered, from rabbit 4 urine was analyzed at 0-2 hr by Gas-liquid chromatographic analysis; format: ADME, organism-based; settings: in vivo, po, in the assay text read “0-24 hr” for “0-2 hr”; outline: as §3
Oryctolagus cuniculus [11] = experiment: Evaluation of formation of 3-Methyl-thiazolidin-2-ylideneamine from the radiolabeled compound, orally administered, from rabbit 1,2 kidney was analyzed by Gas-liquid chromatographic analysis; format: ADME, organism-based; settings: in vivo, po
Outline: (§4)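 Rabbit 1 was given [14C]-labelled parent amide, 100 mg/kg (204.6 dpm/μg), orally by gavage and killed 2 h later. Urine (0-2 h), blood, liver, lung and kidney were collected. Samples were extracted, trimethylsilylated with BSA/pyridine at 70 °C for 12-16 h, and run by GLC on 3% OV-210 at 95 °C against the internal standard 3-ethyl-2-thiazolidinimine. Output is % of radioactivity present as the metabolite, mean of two determinations.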

Oryctolagus cuniculus [12] = experiment: Evaluation of formation of 3-Methyl-thiazolidin-2-ylideneamine from the radiolabeled compound, orally administered, from rabbit 1,2 lung was analyzed by Gas-liquid chromatographic analysis; format: ADME, organism-based; settings: in vivo, po; outline: as §4
Oryctolagus cuniculus [13] = experiment: Evaluation of formation of 3-Methyl-thiazolidin-2-ylideneamine from the radiolabeled compound, orally administered, from rabbit 3 urine was analyzed at 0-2 hr by Gas-liquid chromatographic analysis; format: ADME, organism-based; settings: in vivo, po, in the assay text read “0-24 hr” for “0-2 hr”; outline: as §3
[14] = biological target: Indolethylamine N-methyltransferase (Homo sapiens) (UniProt O95050); experiment: In vitro evaluation of Indoleethylamine-N-methyltransferase in human lung preparations for ability to inhibit conversion of N-methyltryptamine (NMT) to N,N-dimethyltryptamine (DMT) at dose 25 ug/mL; format: tissue-based
Outline: (§5)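 Human lung INMT was taken from the 50000g supernatant, cut with 40-60% ammonium sulfate, dialysed and purified on Sephadex G-150. The reaction contained 0.007 M N-methyltryptamine stock, S-[methyl-14C]adenosylmethionine and potassium phosphate, pH 7.9, in 0.105 mL, run 90 min at 37 °C. It was stopped with borate at pH 10. [14C]DMT was extracted into isoamyl alcohol and counted by scintillation.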

[15] = biological target: Indolethylamine N-methyltransferase (Homo sapiens) (UniProt O95050); experiment: In vitro evaluation of Indoleethylamine-N-methyltransferase in human lung preparations for the ability to inhibit conversion of N-methyltryptamine (NMT) to N,N-dimethyltryptamine (DMT) at dose 2.5 ug/mL; format: tissue-based; outline: as §5
[16] = Dose that causes approximately 50% lethality in mice, when given perorally; format: ADME, organism-based; settings: mouse, in vivo, po
Outline: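 Mice in groups of one to three were dosed orally. Deaths were scored on day 7 after dosing, and the LD50 was obtained by graphical interpolation.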

[17] = Dose that causes approximately 50% lethality in mice, when given intraperitoneally; Value ranges from 1000-1500; format: ADME, organism-based; settings: mouse, in vivo, ip
Oryctolagus cuniculus [18] = experiment: Evaluation of formation of 3-Methyl-thiazolidin-2-ylideneamine from the radiolabeled compound, orally administered, from rabbit 2 urine was analyzed at 0-2 hr by Gas-liquid chromatographic analysis; format: ADME, organism-based; settings: in vivo, po, in the assay text read “0-4 hr” for “0-2 hr”
Outline: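 Rabbit 2 was gavaged twice with [14C]-labelled parent amide, 100 mg/kg each dose (204.6 dpm/μg), 2 h apart, and killed 2 h after the second dose. Urine (0-4 h), blood, liver, lung and kidney were taken. The metabolite was measured by GLC of trimethylsilyl derivatives (3% OV-210, 95 °C, internal standard 3-ethyl-2-thiazolidinimine). Values are % of radioactivity as metabolite, mean of two determinations.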

[19] = tested on: Indolethylamine N-methyltransferase (Oryctolagus cuniculus); experiment: Compound tested for inhibitory activity against rabbit lung Indoleethylamine-N-methyltransferase at oral dose 25 mg/kg
[20] = tested on: Indolethylamine N-methyltransferase (Oryctolagus cuniculus); experiment: In vivo evaluation of specific activity against rabbit lung Indoleethylamine-N-methyltransferase at intravenous dose of 5 mg/kg
Oryctolagus cuniculus [21] = experiment: 200 mg/kg of [14C]- radiolabeled compound was orally administered in rabbit2, and radioactivity content in urine was estimated at 0-4 hr; settings: rabbit, in vivo, po
Oryctolagus cuniculus [22] = experiment: 100 mg/kg of [14C]- radiolabeled compound was orally administered in rabbit3, and radioactivity content in urine was estimated at 0-24 hr; settings: rabbit, in vivo, po
Oryctolagus cuniculus [23] = experiment: 100 mg/kg of [14C]- radiolabeled compound was orally administered in rabbit3, and radioactivity content in feces was estimated at 0-48 hr; settings: rabbit, in vivo, po
Oryctolagus cuniculus [24] = experiment: 100 mg/kg of [14C]- radiolabeled compound was orally (gavage) administered in rabbit3, and radioactivity content in urine was estimated at 48-72 h; settings: rabbit, in vivo, po

Indolethylamine N-methyltransferase (Homo sapiens), sequence (O95050 whole entry): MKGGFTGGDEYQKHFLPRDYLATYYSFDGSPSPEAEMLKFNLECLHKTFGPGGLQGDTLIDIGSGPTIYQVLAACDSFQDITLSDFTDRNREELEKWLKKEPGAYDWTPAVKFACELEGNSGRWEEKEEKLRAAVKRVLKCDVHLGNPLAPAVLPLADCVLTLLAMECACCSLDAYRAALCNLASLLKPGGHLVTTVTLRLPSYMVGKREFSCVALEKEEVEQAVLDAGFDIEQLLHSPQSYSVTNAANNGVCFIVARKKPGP

Work on CN1CCS/C1=N\C(=O)CCC(=O)/N=C1/SCCN1C yielded an Administered dose (Oryctolagus cuniculus [1]) of 90.7%, a Tissue concentration (Oryctolagus cuniculus [2]) of 211 µg/g and a Plasma concentration (Oryctolagus cuniculus [3]) of 23.5 µg/g. The Radioactivity level (Oryctolagus cuniculus [4]) was 36.4 µg/g, the Radioactivity level (Oryctolagus cuniculus [5]) was 21.1 µg/mL and the Radioactivity level (Oryctolagus cuniculus [6]) was 4.1 µg/mL. For the same compound, the Radioactivity level (Oryctolagus cuniculus [7]) was 4 µg/mL, the Administered dose (Oryctolagus cuniculus [8]) was 41.3% and the Administered dose (Oryctolagus cuniculus [9]) was 10.8%. It also gave a Radioactivity (Oryctolagus cuniculus [10]) of 48.7%, a Radioactivity (Oryctolagus cuniculus [11]) of 72.8% and a Radioactivity (Oryctolagus cuniculus [12]) of 92.9%. For the same compound, the Radioactivity (Oryctolagus cuniculus [13]) was 51.3%, the inhibition [14] was 12% and the inhibition [15] was 74%. For the same compound, the LD50 [16] was 1460 mg/kg, the LD50 [17] was 1000 mg/kg and the Radioactivity (Oryctolagus cuniculus [18]) was 44.7%. For the same compound, the inhibition [19] was 76.1%, the Specific activity [20] was 37000 dpm and the Administered dose (Oryctolagus cuniculus [21]) was 24%. For the same compound, the Administered dose (Oryctolagus cuniculus [22]) was 85.9%, the Administered dose (Oryctolagus cuniculus [23]) was 3.8% and the Administered dose (Oryctolagus cuniculus [24]) was 0.2%.
